Test [1] deals with Candida albicans. Nature of the test: Evaluated in vitro for the minimum inhibitory concentration against Candida albicans 124. Type of test: functional. The gist of the method: (§1)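 Yeast tube dilution in malt extract broth (pH 4.8), with compounds in DMSO serially diluted in the medium. Inoculum was blastospores from about 30-h shaken cultures in yeast nitrogen base at 37 °C. Growth was read after 48 h at 30 °C. MIC was the lowest concentration without macroscopically visible growth.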

The test system of test [2] is Sporothrix schenckii. Nature of the test: Evaluated in vitro for the minimum inhibitory concentration against Sporothrix schenckii.
For test [3], the system named is Microsporum canis. As to the kind of experiment: Evaluated in vitro for the minimum inhibitory concentration against Microsporum canis. The class given is functional. Summed up:
(§2)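 Dermatophytes were tested in glass tubes of Sabouraud's dextrose broth (pH 6.5) against DMSO-dissolved compounds serially diluted in the medium. Inoculum was taken by spatula from 21-day Kimming agar cultures grown at 30 °C. Incubation was 7 days at 30 °C. MIC was the lowest concentration showing no macroscopic fungal growth.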

Test [4] deals with Trichophyton benhamiae. As to the kind of experiment: Evaluated in vitro for the minimum inhibitory concentration against Trichophyton mentagrophytes. The class given is functional, Arthroderma benhamiae. The gist of the method:
as §2

Test [5] deals with Aspergillus fumigatus. Nature of the test: Evaluated in vitro for the minimum inhibitory concentration against Aspergillus fumigatus.
Test [6] deals with Candida parapsilosis. As to the kind of experiment: Evaluated in vitro for the minimum inhibitory concentration against Candida parapsilosis 39. Type of test: functional. The note with it: Lodderomyces parapsilosis. Summed up: as §1
In test [7] the test system is Candida parapsilosis. Nature of the test: In vitro minimum inhibitory concentration which is the lowest concentration at which no signs of fungal growth were detected against Candida parapsilosis 39. The class given is functional. The note with it: Lodderomyces parapsilosis. Summed up:
as §1

The test system of test [8] is Trichophyton benhamiae. Nature of the test: In vitro minimum inhibitory concentration which is the lowest concentration at which no signs of fungal growth were detected against Trichophyton mentagrophytes. The class given is functional, Arthroderma benhamiae. The gist of the method:
as §2

The subject of test [9] is Microsporum canis. As to the kind of experiment: In vitro minimum inhibitory concentration which is the lowest concentration at which no signs of fungal growth were detected against Microsporum canis. The class given is functional. Summed up:
as §2

Test [10] concerns Aspergillus fumigatus. As to the kind of experiment: In vitro minimum inhibitory concentration which is the lowest concentration at which no signs of fungal growth were detected against Aspergillus fumigatus.
The subject of test [11] is Sporothrix schenckii. As to the kind of experiment: In vitro minimum inhibitory concentration which is the lowest concentration at which no signs of fungal growth were detected against Sporothrix schenckii.
For test [12], the system named is Candida albicans. As to the kind of experiment: In vitro minimum inhibitory concentration which is the lowest concentration at which no signs of fungal growth were detected against Candida albicans 124. Type of test: functional. Summed up:
as §1

Converted amounts (≈) assume the structure as drawn.

Turning to `CN(C/C=C/C#CC(C)(C)C)Cc1cccc2ccsc12.Cl`, the MIC (in general, the smallest concentration in the dilution series that meets the test's criterion for growth inhibition) came to 25 µg/mL in the test with Candida albicans [1]; 0.1 µg/mL in the test on Sporothrix schenckii [2]; 0.01 µg/mL in the test with Microsporum canis [3]; 0.006 µg/mL in the test with Trichophyton benhamiae [4]; 0.2 µg/mL in the test on Aspergillus fumigatus [5]; 0.8 µg/mL in the test with Candida parapsilosis [6].

As to `CN(C/C=C/C#CC(C)(C)C)Cc1cc(Cl)cc2ccsc12.Cl`, the MIC is above 200 µg/mL against Candida albicans [1]; above 200 µg/mL against Sporothrix schenckii [2]; 0.1 µg/mL in the test with Microsporum canis [3]; 0.05 µg/mL against Trichophyton benhamiae [4]; 3.13 µg/mL in the test with Aspergillus fumigatus [5]; 0.2 µg/mL in the test with Candida parapsilosis [6].

With `CN(C/C=C/C#CC(C)(C)C)Cc1ccc2sccc2c1`, the MIC is 200 µg/mL (≈ 672 µM) against Candida albicans [1]; above 200 µg/mL against Sporothrix schenckii [2]; 1.56 µg/mL (≈ 5.24 µM) against Microsporum canis [3]; 0.4 µg/mL (≈ 1.34 µM) in the test on Trichophyton benhamiae [4]; 1.56 µg/mL (≈ 5.24 µM) against Aspergillus fumigatus [5]; 100 µg/mL (≈ 336 µM) against Candida parapsilosis [6].

In the case of `CN(C/C=C/C#CC(C)(C)C)Cc1cccc2cc(Cl)sc12.Cl`, the minimum inhibitory concentration (MIC) is above 100 µg/mL in the test on Candida albicans [1]; above 100 µg/mL in the test with Sporothrix schenckii [2]; 0.01 µg/mL in the test with Microsporum canis [3]; 0.01 µg/mL in the test on Trichophyton benhamiae [4]; above 100 µg/mL in the test with Aspergillus fumigatus [5]; 0.8 µg/mL against Candida parapsilosis [6].

Regarding `CN(C/C=C/C#CC(C)(C)C)Cc1cccc2sc(Cl)cc12.Cl`, the MIC against Candida albicans [1] was found to be 25 µg/mL; against Sporothrix schenckii [2] it was 6.25 µg/mL; against Microsporum canis [3], 0.006 µg/mL; with Trichophyton benhamiae [4], 0.006 µg/mL; in the test on Aspergillus fumigatus [5], 0.2 µg/mL; against Candida parapsilosis [6], 0.2 µg/mL.

For the compound `CN(C/C=C/C#CC(C)(C)C)Cc1cccc2cc(F)sc12.Cl`, the minimum inhibitory concentration (MIC) against Candida albicans [1] worked out at 25 µg/mL; in the test with Sporothrix schenckii [2], 3.13 µg/mL; against Microsporum canis [3], 0.01 µg/mL; against Trichophyton benhamiae [4], 0.006 µg/mL; with Aspergillus fumigatus [5], 0.05 µg/mL; with Candida parapsilosis [7], 6.25 µg/mL.

Consider `CN(C/C=C/C#CC(C)(C)C)Cc1c(Cl)sc2ccccc12`, for which the MIC was above 200 µg/mL in the test on Candida albicans [1]; above 200 µg/mL in the test with Sporothrix schenckii [2]; 0.1 µg/mL (≈ 0.301 µM) in the test with Microsporum canis [3]; 0.1 µg/mL (≈ 0.301 µM) against Trichophyton benhamiae [4]; above 200 µg/mL with Aspergillus fumigatus [5]; 6.25 µg/mL (≈ 18.8 µM) with Candida parapsilosis [6].

With `CN(C/C=C/C#CC(C)(C)C)Cc1cccc2c(F)csc12.Cl`, the minimum inhibitory concentration (MIC) against Candida albicans [1] was determined as 0.8 µg/mL; with Sporothrix schenckii [2], 0.05 µg/mL; against Microsporum canis [3] it was 0.0015 µg/mL; against Trichophyton benhamiae [4] it was 0.0008 µg/mL; against Aspergillus fumigatus [5], 0.1 µg/mL; against Candida parapsilosis [6], 0.1 µg/mL.

For `CN(C/C=C/C#CC(C)(C)C)Cc1cccc2c(C(F)(F)F)csc12.Cl`, the MIC against Candida albicans [1] turned out to be 3.13 µg/mL; against Sporothrix schenckii [2], 50 µg/mL; in the test on Microsporum canis [3], 0.1 µg/mL; in the test on Trichophyton benhamiae [4], 0.05 µg/mL; in the test on Aspergillus fumigatus [5] it was 12.5 µg/mL; with Candida parapsilosis [6], 1.56 µg/mL.

Take `CN(C/C=C/C#CC(C)(C)C)Cc1ccc(Cl)c2ccsc12.Cl`: the MIC against Candida albicans [1] is 100 µg/mL; in the test on Sporothrix schenckii [2], above 200 µg/mL; in the test with Microsporum canis [3] it was 0.4 µg/mL; against Trichophyton benhamiae [4], 0.1 µg/mL; with Aspergillus fumigatus [5], above 200 µg/mL; in the test with Candida parapsilosis [6], 0.8 µg/mL.

As for `CN(C/C=C/C#CC(C)(C)C)Cc1csc2c(Cl)cccc12.Cl`, the MIC against Candida albicans [1] was 25 µg/mL; with Sporothrix schenckii [2], above 100 µg/mL; in the test with Microsporum canis [3] it was 0.05 µg/mL; in the test on Trichophyton benhamiae [4], 0.02 µg/mL; against Aspergillus fumigatus [5], 0.8 µg/mL; with Candida parapsilosis [6], 1.56 µg/mL.

With `CN(C/C=C/C#CC(C)(C)C)Cc1cccc2c(C#N)csc12.Cl`, the MIC against Trichophyton benhamiae [8] was determined as 0.02 µg/mL; with Microsporum canis [9], 0.01 µg/mL; against Aspergillus fumigatus [10], 3.13 µg/mL; against Sporothrix schenckii [11], 0.4 µg/mL; in the test with Candida albicans [12], 3.13 µg/mL; against Candida parapsilosis [7], 0.2 µg/mL.

In the case of `CN(C/C=C/C#CC(C)(C)C)Cc1cccc2c(Br)csc12.Cl`, the MIC is 0.006 µg/mL in the test with Trichophyton benhamiae [8]; 0.006 µg/mL against Microsporum canis [9]; 0.8 µg/mL against Aspergillus fumigatus [10]; 0.4 µg/mL in the test with Sporothrix schenckii [11]; 0.8 µg/mL in the test on Candida albicans [12]; 0.2 µg/mL in the test on Candida parapsilosis [7].

In the case of `Cc1csc2c(CN(C)C/C=C/C#CC(C)(C)C)cccc12.Cl`, the MIC in the test on Candida albicans [1] worked out at 3.13 µg/mL; against Sporothrix schenckii [2], 0.1 µg/mL; in the test with Microsporum canis [3] it was 0.006 µg/mL; in the test on Trichophyton benhamiae [4], 0.006 µg/mL; against Aspergillus fumigatus [5], 0.4 µg/mL; against Candida parapsilosis [6], 0.4 µg/mL.

`CN(C/C=C/C#CC(C)(C)C)Cc1cc2ccccc2s1`: the MIC in the test with Candida albicans [1] is above 200 µg/mL; against Sporothrix schenckii [2], above 100 µg/mL; against Microsporum canis [3], above 100 µg/mL; in the test with Trichophyton benhamiae [4], above 100 µg/mL; in the test on Candida parapsilosis [6], above 200 µg/mL.

For the compound `CSc1csc2c(CN(C)C/C=C/C#CC(C)(C)C)cccc12.Cl`, the MIC against Candida albicans [1] was 6.25 µg/mL; against Sporothrix schenckii [2] it was above 200 µg/mL; with Microsporum canis [3] it was 0.1 µg/mL; with Trichophyton benhamiae [4] it was 0.02 µg/mL; with Aspergillus fumigatus [5], 6.25 µg/mL; in the test with Candida parapsilosis [6] it was 0.8 µg/mL.

Turning to `CN(C/C=C/C#CC(C)(C)C)Cc1cccc2c(C=O)csc12`, the MIC was 0.05 µg/mL (≈ 0.154 µM) in the test on Trichophyton benhamiae [8]; 0.02 µg/mL (≈ 0.0614 µM) against Microsporum canis [9]; 0.4 µg/mL (≈ 1.23 µM) in the test on Aspergillus fumigatus [10]; 1.56 µg/mL (≈ 4.79 µM) against Sporothrix schenckii [11]; 6.25 µg/mL (≈ 19.2 µM) with Candida albicans [12]; 0.4 µg/mL (≈ 1.23 µM) against Candida parapsilosis [7].

As for `CN(C/C=C/C#CC(C)(C)C)Cc1csc2ccccc12.Cl`, the minimum inhibitory concentration (MIC) is 100 µg/mL in the test with Candida albicans [1]; 3.13 µg/mL in the test on Sporothrix schenckii [2]; 0.02 µg/mL against Microsporum canis [3]; 0.01 µg/mL in the test with Trichophyton benhamiae [4]; 0.8 µg/mL in the test on Aspergillus fumigatus [5]; 3.13 µg/mL with Candida parapsilosis [6].

For `CN(C/C=C/C#CC(C)(C)C)Cc1cccc2sccc12.Cl`, the MIC in the test on Candida albicans [1] came to 50 µg/mL; with Sporothrix schenckii [2], 0.8 µg/mL; in the test on Microsporum canis [3], 0.01 µg/mL; in the test on Trichophyton benhamiae [4], 0.006 µg/mL; in the test on Aspergillus fumigatus [5], 0.4 µg/mL; with Candida parapsilosis [6] it was 1.56 µg/mL.

Regarding `CN(C/C=C/C#CC(C)(C)C)Cc1cccc2scc(Cl)c12.Cl`, the MIC came to 50 µg/mL against Candida albicans [1]; 25 µg/mL in the test with Sporothrix schenckii [2]; 0.1 µg/mL with Microsporum canis [3]; 0.05 µg/mL in the test with Trichophyton benhamiae [4]; 0.8 µg/mL in the test on Aspergillus fumigatus [5]; 6.25 µg/mL in the test with Candida parapsilosis [6].

Source of the values: ChEMBL document CHEMBL1125755, “Synthesis and structure-activity relationships of benzo[b]thienylallylamine antimycotics” (1991).
